Data from ChEMBL document CHEMBL1142373 (J Med Chem, 2008).
In brackets after ≈: the same amount, converted by molar mass. Each block holds one molecule with its values, some of them ahead of it.

How the values were obtained:
[1] = test system: Plasmodium falciparum; assay: Antiplasmodial activity against chloroquine-sensitive Plasmodium falciparum D10 by [3H]hypoxanthine incorporation; type: functional, organism-based
[2] = test system: Plasmodium falciparum; assay: Antiplasmodial activity against chloroquine-resistant Plasmodium falciparum K1 by [3H]hypoxanthine incorporation; type: functional, organism-based
[3] = test system: Plasmodium falciparum; assay: Antiplasmodial activity against chloroquine-sensitive Plasmodium falciparum 3D7 by [3H]hypoxanthine incorporation; type: functional, organism-based
[4] = test system: Plasmodium falciparum; assay: Antiplasmodial activity against chloroquine-resistant Plasmodium falciparum W2 by [3H]hypoxanthine incorporation; type: functional, organism-based
[5] = test system: Plasmodium falciparum; assay: Antiplasmodial activity against chloroquine-sensitive Plasmodium falciparum D10 by parasite lactate dehydrogenase assay; settings: D10, 72 h
[6] = Cytotoxicity against human KB cells by MTT assay; type: cell-based; settings: read-out: TC50 (the source's name)
[7] = Cytotoxicity against mouse NSO cells after 48 hrs by MTT assay; type: cell-based; settings: read-out: TC50
Outline: (§1)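 NSO (3000 cells/well) and Daudi (300 cells/well) cells were grown in RPMI 1640 with 5% FCS. Compounds in DMSO were added 12 h after plating and left 48 h. MTT was then added (20 µL of 5 mg/mL stock, 2 h, 37 °C), followed by SDS/DMF lysis buffer overnight, with OD read at 570 nm. TC50 is reported; at least two experiments in triplicate.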

[8] = Cytotoxicity against human lymphocytes after 48 hrs by MTT assay; type: cell-based, Lymphocyte; settings: read-out: TC50
Outline: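 Donor PBMC were separated on Ficoll-Hypaque and stimulated with 5 µg/mL PHA, then plated at 20000 cells/well. Compounds in DMSO were added 12 h later and left 48 h. Read-out was MTT formazan (2 h, 37 °C), extracted overnight in SDS/DMF buffer, with OD at 570 nm. TC50 is reported; at least two runs in triplicate.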

[9] = Cytotoxicity against human Daudi cells after 48 hrs by MTT assay; type: cell-based; settings: read-out: TC50; outline: as §1
[10] = test system: Plasmodium chabaudi; assay: Antimalarial activity against Plasmodium chabaudi AS infected CD1 mice (Mus musculus) assessed as suppression of parasitaemia at 50mg/kg, perorally after 4 days; type: functional
Outline: (§2)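 Female CD1 mice (20–25 g) got 0.2 mL i.v. of donor blood diluted to 1% parasitaemia (1 × 10^7 infected erythrocytes/mL). Oral dosing started 2–4 h post-inoculation as a 0.2 mL bolus once daily for 4 days, in 10% Tween-80/EtOH plus sterile PBS. On day 5, Giemsa-stained smears were read by microscopy. % suppression = [(C−T)/C]×100; five mice per group.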

[11] = Lipophilicity, Log D at pH 5.5; type: physicochemical; settings: buffer
[12] = test system: Aspergillus flavus; assay: Antifungal activity against Aspergillus flavus ATCC 204304; type: functional
[13] = test system: Candida parapsilosis; assay: Antifungal activity against Candida parapsilosis ATCC 22019; type: functional; settings: Lodderomyces parapsilosis
[14] = Lipophilicity, Log D at pH 7.4; type: physicochemical; settings: buffer
[15] = test system: Pichia kudriavzevii; assay: Antifungal activity against Candida krusei ATCC 6258; type: functional
[16] = test system: Candida albicans; assay: Antifungal activity against Candida albicans; type: functional
[17] = test system: Aspergillus fumigatus; assay: Antifungal activity against Aspergillus fumigatus; type: functional
[18] = Lipophilicity, Log D at pH 7.2; type: physicochemical; settings: buffer
[19] = test system: Cryptococcus neoformans; assay: Antifungal activity against Cryptococcus neoformans; type: functional
[20] = test system: Plasmodium berghei; assay: Reduced parasitemia in Plasmodium berghei ANKA infected CD1 mice (Mus musculus) at 150 mg/kg peroral dose after 4 days; type: functional; design: scale not given: the % may be the effect or the level left; settings: route oral; outline: as §2
[21] = test system: Aspergillus fumigatus; assay: Antifungal activity against itraconazole resistant Aspergillus fumigatus; type: functional
[22] = test system: Plasmodium chabaudi; assay: Antimalarial activity against Plasmodium chabaudi AS infected CD1 mice (Mus musculus) assessed as suppression of parasitaemia at 10 mg/kg, perorally after 4 days; type: functional; settings: route oral; outline: as §2
[23] = test system: Plasmodium berghei; assay: Reduced parasitemia in Plasmodium berghei ANKA infected CD1 mice (Mus musculus) at 10 mg/kg peroral dose after 4 days; type: functional; design: scale not given: the % may be the effect or the level left; settings: route oral; outline: as §2
[24] = test system: Plasmodium berghei; assay: Reduced parasitemia in Plasmodium berghei ANKA infected CD1 mice (Mus musculus) at 30 mg/kg dose after 4 days; design: scale not given: the % may be the effect or the level left

Structure (SMILES): Clc1cccc(C(c2ccnc3ccccc23)n2ccnc2)c1 (racemic)
IC50 [1]: > 10000 nM
IC50 [2]: 4290 nM
IC50 [3]: > 10000 nM
IC50 [4]: > 10000 nM

Structure (SMILES): CCN(CC)Cc1ccc(C(c2cccc(Cl)c2)n2ccnc2)cc1 (racemic)
IC50 [2]: 282 nM
IC50 [3]: 1290 nM
IC50 [4]: 452 nM
IC50 [5]: 1890 nM

Structure (SMILES): CCN(CC)Cc1ccc(C(c2ccccc2)(c2ccc(Cl)cc2)n2ccnc2)cc1 (racemic)
IC50 [2]: 0.48 nM
IC50 [4]: 41.4 nM
IC50 [5]: 415 nM

Structure (SMILES): Clc1cccc(C(c2ccc(CN3CCCC3)cc2)(c2ccccn2)n2ccnc2)c1 (racemic)
CC50 [6]: 27200 nM
IC50 [2]: 155 nM
IC50 [3]: 349 nM
IC50 [4]: 157 nM
IC50 [5]: 619 nM

IC50 [3]: 561 nM
IC50 [5]: 726 nM
Structure (SMILES): Clc1ccc(C(c2ccccc2)(c2ccc(CN3CCOCC3)cc2)n2ccnc2)cc1 (racemic)
CC50 at 48 h [7]: 16000 nM
CC50 at 48 h [8]: 13300 nM
CC50 at 48 h [9]: 15600 nM

Structure (SMILES): Clc1ccc(C(c2ccc(CN3CCCC3)cc2)(c2ccc(CN3CCCC3)cc2)n2ccnc2)cc1
Activity [10]: 94%
logD [11]: 0.67
MIC [12]: > 32 µg/mL
CC50 at 48 h [7]: 47000 nM
IC50 [2]: 11.7 nM
MIC [13]: > 32 µg/mL
logD [14]: 1.56
MIC [15]: > 32 µg/mL
MIC [16]: > 32 µg/mL
CC50 at 48 h [8]: 68500 nM
IC50 [3]: 26.1 nM
IC50 [4]: 39.2 nM
IC50 [5]: 48.4 nM
MIC [17]: > 32 µg/mL
CC50 at 48 h [9]: 58700 nM
logD [18]: 1.4
MIC [19]: > 32 µg/mL

Structure (SMILES): Fc1ccc(C(c2ccc(CN3CCCC3)cc2)(c2ccnc3cc(Cl)ccc23)n2ccnc2)cc1 (racemic)
Activity [10]: 99.4%
CC50 [6]: 33000 nM
MIC [12]: > 32 µg/mL
IC50 [2]: 67 nM
MIC [13]: > 32 µg/mL
MIC [15]: > 32 µg/mL
MIC [16]: 8 µg/mL (≈ 16.1 µM)
IC50 [3]: 66.9 nM
IC50 [4]: 2 nM
IC50 [5]: 85.8 nM
MIC [17]: > 32 µg/mL
MIC [19]: > 32 µg/mL

Structure (SMILES): Clc1ccc(C(c2ccccc2)(c2ccc(CN3CCCC3)cc2)N2CCNCC2)cc1 (racemic)
CC50 [6]: 20900 nM
IC50 [1]: > 10000 nM
IC50 [2]: 3510 nM
IC50 [3]: 3840 nM
IC50 [4]: 1560 nM

Structure (SMILES): Clc1cccc(C(c2ccc(CN3CCCC3)cc2)(c2cccs2)n2ccnc2)c1 (racemic)
IC50 [2]: 1270 nM
IC50 [3]: 4270 nM
IC50 [4]: 1040 nM
IC50 [5]: 7170 nM

Structure (SMILES): Clc1ccccc1C(c1ccccc1)(c1ccccc1)n1ccnc1 [CLOTRIMAZOLE]
Activity [10]: 6%
CC50 [6]: 88100 nM
MIC [12]: 4 µg/mL (≈ 11.6 µM)
MIC [13]: 2 µg/mL (≈ 5.8 µM)
MIC [15]: 2 µg/mL (≈ 5.8 µM)
MIC [16]: 0.03 µg/mL (≈ 0.087 µM)
Activity [20]: 28.3%
MIC [17]: 4 µg/mL (≈ 11.6 µM)
MIC [19]: 2 µg/mL (≈ 5.8 µM)
MIC [21]: 4 µg/mL (≈ 11.6 µM)

Structure (SMILES): Clc1ccc(C(c2ccccc2)(c2ccc(CN3CCCC3)cc2)n2cnc3ccccc32)cc1 (racemic)
IC50 [2]: 23 nM
IC50 [3]: 379 nM
IC50 [4]: 376 nM
IC50 [5]: 1030 nM

Structure (SMILES): CCN(CC)Cc1ccc(C(c2cccc(Cl)c2)n2cncn2)cc1 (racemic)
IC50 [1]: > 10000 nM
IC50 [2]: 3700 nM
IC50 [3]: > 10000 nM
IC50 [4]: > 10000 nM

Structure (SMILES): Fc1ccc(C(c2ccc(Cl)cc2)(c2ccc(CN3CCCC3)cc2)n2ccnc2)cc1 (racemic)
CC50 [6]: 8200 nM
IC50 [2]: 380 nM
IC50 [3]: 82 nM
IC50 [4]: 1.5 nM
IC50 [5]: 118 nM

Structure (SMILES): c1ccc2c(C(c3ccc(CN4CCCC4)cc3)n3ccnc3)ccnc2c1 (racemic)
IC50 [2]: 379 nM
IC50 [3]: 5030 nM
IC50 [4]: 1790 nM
IC50 [5]: 7480 nM

Structure (SMILES): CC(C)(C)OC(=O)N1CCN(Cc2ccc(C(c3cccc(Cl)c3)n3ccnc3)cc2)CC1 (racemic)
IC50 [2]: 1070 nM
IC50 [3]: 4110 nM
IC50 [4]: 1520 nM
IC50 [5]: 5260 nM

Structure (SMILES): Clc1ccc(C(c2ccc(CN3CCCC3)cc2)(c2cccs2)n2ccnc2)cc1 (racemic)
IC50 [2]: 1780 nM
IC50 [3]: 3570 nM
IC50 [4]: 6690 nM
IC50 [5]: 1360 nM

Structure (SMILES): Clc1ccc2c(C(c3ccccc3)(c3ccc(CN4CCCC4)cc3)n3ccnc3)ccnc2c1 (racemic)
CC50 [6]: 51800 nM
IC50 [2]: 60 nM
IC50 [3]: 148 nM
IC50 [4]: 10 nM
IC50 [5]: 168 nM

Structure (SMILES): Clc1cccc(C(c2ccc(CN3CCCC3)cc2)(c2ccoc2)n2ccnc2)c1 (racemic)
IC50 [3]: 101 nM
IC50 [4]: 167 nM
IC50 [5]: 238 nM

Structure (SMILES): Clc1cccc(C(c2ccc(CN3CCNCC3)cc2)n2ccnc2)c1 (racemic)
IC50 [2]: 354 nM
IC50 [3]: 411 nM
IC50 [4]: 327 nM
IC50 [5]: 516 nM

Structure (SMILES): Clc1ccc(C(c2ccc(CN3CCCC3)cc2)(c2nccs2)n2ccnc2)cc1 (racemic)
CC50 [6]: 64200 nM
IC50 [2]: 180 nM
IC50 [3]: 177 nM
IC50 [4]: 80 nM
IC50 [5]: 300 nM

IC50 [3]: 55.4 nM
IC50 [5]: 84.1 nM
Structure (SMILES): Clc1ccc(C(c2ccccc2)(c2ccc(CN3CCNCC3)cc2)n2ccnc2)cc1 (racemic)
CC50 at 48 h [7]: 16200 nM
CC50 at 48 h [8]: 13700 nM
CC50 at 48 h [9]: 15800 nM

Structure (SMILES): CCN(CC)CCCC(C)Nc1ccnc2cc(Cl)ccc12 (centres undefined) [CHLOROQUINE]
CC50 [6]: 207000 nM
Activity [22]: 100%
Activity [23]: 89.1%

Structure (SMILES): Clc1ccc(C(c2ccccc2)(c2ccc(CN3CCCC3)cc2)n2ccnc2)cc1 (racemic)
Activity [10]: 94.8%
logD [11]: 1.72
MIC [12]: > 32 µg/mL
CC50 at 48 h [7]: 51500 nM
MIC [13]: 32 µg/mL (≈ 74.8 µM)
logD [14]: 3.33
MIC [15]: 16 µg/mL (≈ 37.4 µM)
MIC [16]: 32 µg/mL (≈ 74.8 µM)
Activity [24]: 37.6%
CC50 at 48 h [8]: 70300 nM
MIC [17]: > 32 µg/mL
CC50 at 48 h [9]: 58500 nM
logD [18]: 3.13
MIC [19]: 32 µg/mL (≈ 74.8 µM)

Structure (SMILES): Clc1cccc(C(c2ccncc2)(c2ccc(CN3CCCC3)cc2)n2ccnc2)c1 (racemic)
IC50 [2]: 510 nM
IC50 [3]: 587 nM
IC50 [4]: 415 nM
IC50 [5]: 1230 nM

Structure (SMILES): Clc1ccc2c(C(c3ccc(CN4CCCC4)cc3)n3ccnc3)ccnc2c1 (racemic)
IC50 [2]: 745 nM
IC50 [3]: 1810 nM
IC50 [4]: 1170 nM
IC50 [5]: 1630 nM

Structure (SMILES): Clc1cccc(C(c2ccc(CN3CCCC3)cc2)(c2nccs2)n2ccnc2)c1 (racemic)
Activity [10]: 73.1%
CC50 at 48 h [7]: 52900 nM
IC50 [2]: 66.7 nM
CC50 at 48 h [8]: 80500 nM
IC50 [3]: 314 nM
IC50 [4]: 1850 nM
IC50 [5]: 484 nM
CC50 at 48 h [9]: 57500 nM
